Experimental findings from ChEMBL document CHEMBL4765427, “A low toxic CRM1 degrader: Synthesis and anti-proliferation on MGC803 and HGC27” (Eur J Med Chem, 2020) are described below.

In one assay the test system is MGC-803. As to the kind of experiment: Antiproliferative activity against human MGC-803 cells by MTT assay. Type of assay: functional, cell-based. An outline of the steps:
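They were seeded at 5×10⁴/well and cultured overnight, then exposed to compound for 24 h. MTT (5 mg/mL solution) was added for 4 h at 37 °C, formazan was dissolved in DMSO, and absorbance was read at 490 nm. Each experiment was run three times.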

For assay [1], the target named is Exportin-1 (Homo sapiens) (UniProt O14980). The assay is described as follows: Induction of CRM1 degradation in human MGC-803 cells assessed as increase in Ranbp1 accumulation in nucleus at 10 uM measured after 6 hrs by DAPI staining based immunofluorescence assay. It counts as cell-based. An outline of the steps: (§1)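 MGC803 cells were exposed to 10 μM compound for 0 or 6 h. They were fixed in 4% paraformaldehyde for 30 min, permeabilized with 0.1% Triton X-100 for 10 min and blocked with 10% goat serum for 30 min. Staining used anti-Ranbp1 or anti-p53 (green) with DAPI nuclei, and nuclear localization was imaged by confocal microscopy.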
Chain of Exportin-1 (Homo sapiens) (O14980 whole entry): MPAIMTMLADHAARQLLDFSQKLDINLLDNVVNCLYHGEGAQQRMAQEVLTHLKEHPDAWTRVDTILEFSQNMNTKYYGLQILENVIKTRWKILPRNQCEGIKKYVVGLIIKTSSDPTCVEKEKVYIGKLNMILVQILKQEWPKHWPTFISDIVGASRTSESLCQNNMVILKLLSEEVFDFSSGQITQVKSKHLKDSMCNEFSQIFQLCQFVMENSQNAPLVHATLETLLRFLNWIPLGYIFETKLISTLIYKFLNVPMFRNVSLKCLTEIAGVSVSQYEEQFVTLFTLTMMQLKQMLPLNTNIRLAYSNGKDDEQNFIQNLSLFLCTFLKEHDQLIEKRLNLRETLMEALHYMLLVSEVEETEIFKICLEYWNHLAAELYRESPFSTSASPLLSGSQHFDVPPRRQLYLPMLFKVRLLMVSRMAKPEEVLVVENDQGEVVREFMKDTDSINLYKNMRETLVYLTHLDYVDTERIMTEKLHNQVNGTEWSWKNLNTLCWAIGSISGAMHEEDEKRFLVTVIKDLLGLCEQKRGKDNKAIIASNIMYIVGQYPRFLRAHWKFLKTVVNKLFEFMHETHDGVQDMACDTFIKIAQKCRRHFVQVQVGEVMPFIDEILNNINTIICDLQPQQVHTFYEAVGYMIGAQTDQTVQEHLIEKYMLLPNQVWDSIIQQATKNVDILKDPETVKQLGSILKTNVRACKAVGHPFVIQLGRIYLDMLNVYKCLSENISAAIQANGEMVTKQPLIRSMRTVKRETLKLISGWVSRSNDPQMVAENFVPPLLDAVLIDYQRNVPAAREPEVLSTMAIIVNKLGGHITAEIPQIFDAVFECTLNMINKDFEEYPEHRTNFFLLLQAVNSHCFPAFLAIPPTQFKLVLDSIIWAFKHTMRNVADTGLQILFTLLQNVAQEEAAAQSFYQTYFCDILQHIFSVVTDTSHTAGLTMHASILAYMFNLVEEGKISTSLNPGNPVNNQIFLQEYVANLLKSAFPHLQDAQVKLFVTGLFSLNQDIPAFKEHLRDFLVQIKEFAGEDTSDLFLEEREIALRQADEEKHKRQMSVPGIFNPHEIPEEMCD

The target is the same in assay [2]. The assay is described as follows: Induction of CRM1 degradation in human MGC-803 cells assessed as reduction in CRM1 expression at 5 uM measured after 24 hrs in presence of proteasome inhibitor bortezomib by Western blot analysis. It counts as cell-based. Background: In western blotting, separated proteins are transferred to a membrane and probed.
For assay [3] the target is unchanged. As to the kind of experiment: Induction of CRM1 degradation in human MGC-803 cells assessed as increase in p53 accumulation in nucleus at 10 uM measured after 6 hrs by DAPI staining based immunofluorescence assay. Type of assay: cell-based. A digest of the protocol:
as §1

For assay [4], the target named is Cellular tumor antigen p53 (Homo sapiens) (UniProt P04637). The assay is described as follows: Induction of p53 cytoplasmic translocation in human MGC-803 cells assessed as increase in p53 bound BCL-XL expression at 5 uM measured after 24 hrs in presence of proteasome inhibitor MG132 by immunoprecipitation method. Type of assay: cell-based. The settings on record: filed as modulator, dose 10.0 µM, in the assay text read “at 10 uM” for “at 5 uM”. A digest of the protocol:
(§2)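 Cells pretreated with 0.05 μM MG132 for 1 h, then exposed to compound for 24 h. Proteins co-precipitated with anti-p53 antibody and detected by immunoblot.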

The target of assay [5] is Exportin-1 (Homo sapiens) (UniProt O14980). As to the kind of experiment: Induction of CRM1 degradation in human HGC-27 cells assessed as reduction in CRM1 expression at 5 uM measured after 24 hrs in presence of proteasome inhibitor MG132 by Western blot analysis. It counts as cell-based. A digest of the protocol:
(§3)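 MGC803 and HGC27 cells were exposed to 5 μM compound for 24 h with or without 0.05 μM MG132. CRM1 protein was measured by Western blot on RIPA lysates, with BCA normalization, SDS-PAGE/PVDF transfer and ECL detection.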

For assay [6], the target named is Cellular tumor antigen p53 (Homo sapiens) (UniProt P04637). As to the kind of experiment: Induction of p53 cytoplasmic translocation in human MGC-803 cells assessed as increase in p53 bound BCL-XL expression at 10 uM measured after 6 hrs in presence of proteasome inhibitor MG132 by DAPI staining based immunofluorescence assay. As to conditions: filed as modulator.
Chain of Cellular tumor antigen p53 (Homo sapiens) (P04637 whole entry, looked up): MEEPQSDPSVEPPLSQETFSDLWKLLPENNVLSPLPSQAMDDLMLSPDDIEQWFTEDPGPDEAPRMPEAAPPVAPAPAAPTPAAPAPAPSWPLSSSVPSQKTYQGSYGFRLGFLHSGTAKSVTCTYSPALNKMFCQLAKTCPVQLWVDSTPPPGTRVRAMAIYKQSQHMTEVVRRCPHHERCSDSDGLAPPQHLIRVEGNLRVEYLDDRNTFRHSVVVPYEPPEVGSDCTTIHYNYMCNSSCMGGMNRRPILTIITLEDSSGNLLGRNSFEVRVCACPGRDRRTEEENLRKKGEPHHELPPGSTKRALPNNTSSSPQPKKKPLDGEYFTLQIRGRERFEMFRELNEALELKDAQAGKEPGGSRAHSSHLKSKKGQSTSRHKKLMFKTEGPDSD

Assay [7] shares this target. As to the kind of experiment: Induction of p53 cytoplasmic translocation in human MGC-803 cells at 5 uM measured after 6 hrs in presence of proteasome inhibitor MG132 by DAPI staining based immunofluorescence assay. Type of assay: cell-based. As to conditions: filed as modulator, dose 10.0 µM, in the assay text read “at 10 uM” for “at 5 uM”. A digest of the protocol:
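Cells pretreated ±0.05 μM MG132 for 1 h, then compound for 6 h. Fixed in 4% paraformaldehyde for 30 min, permeabilized with 0.1% Triton X-100 for 10 min, blocked with 10% normal goat serum for 30 min. Stained with p53 antibody (green) and DAPI nuclei, imaged by confocal microscopy.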

Assay [8] concerns the target Exportin-1 (Homo sapiens) (UniProt O14980). The assay is described as follows: Induction of CRM1 degradation in human HGC-27 cells assessed as reduction in CRM1 expression at 5 uM measured after 24 hrs by Western blot analysis. It counts as cell-based. An outline of the steps: as §3
Assay [9] has the same target. The assay is described as follows: Induction of CRM1 degradation in human HGC-27 cells assessed as reduction in CRM1 expression measured after 24 hrs by Western blot analysis. Type of assay: cell-based. As to conditions: dose 1.25-10 µM.
Assay [10] has the same target. As to the kind of experiment: Induction of CRM1 degradation in human MGC-803 cells assessed as reduction in CRM1 expression measured after 24 hrs by Western blot analysis. Type of assay: cell-based.
For assay [11] the target is unchanged. The assay is described as follows: Induction of CRM1 degradation in human HGC-27 cells assessed as reduction in CRM1 expression at 5 uM measured after 24 hrs in presence of proteasome inhibitor bortezomib by Western blot analysis. It counts as cell-based.
For assay [12] the target is unchanged. As to the kind of experiment: Induction of CRM1 degradation in human MGC-803 cells assessed as reduction in CRM1 expression at 5 uM measured after 24 hrs in presence of proteasome inhibitor MG132 by Western blot analysis. It counts as cell-based. An outline of the steps: as §3
Assay [13] has as its target Cellular tumor antigen p53 (Homo sapiens) (UniProt P04637). The assay is described as follows: Induction of p53 cytoplasmic translocation in human MGC-803 cells assessed as increase in p53 bound BCL2 expression at 10 uM measured after 6 hrs in presence of proteasome inhibitor MG132 by DAPI staining based immunofluorescence assay. As to conditions: filed as modulator.
Assay [14] shares this target. As to the kind of experiment: Induction of p53 cytoplasmic translocation in human MGC-803 cells at 5 uM measured after 24 hrs in presence of proteasome inhibitor MG132 by immunoprecipitation method. Type of assay: cell-based. The settings on record: filed as modulator, dose 10.0 µM, in the assay text read “at 10 uM” for “at 5 uM”. A digest of the protocol: as §2
Assay [15] has the same target. The assay is described as follows: Induction of p53 cytoplasmic translocation in human MGC-803 cells assessed as increase in p53 bound BCL2 expression at 5 uM measured after 24 hrs in presence of proteasome inhibitor MG132 by immunoprecipitation method. It counts as cell-based. The settings on record: filed as modulator, dose 10.0 µM, in the assay text read “at 10 uM” for “at 5 uM”. An outline of the steps:
as §2

In assay [16] the target is Exportin-1 (Homo sapiens) (UniProt O14980). As to the kind of experiment: Induction of CRM1 degradation in human MGC-803 cells assessed as reduction in CRM1 expression at 5 uM measured after 24 hrs by Western blot analysis. Type of assay: cell-based. An outline of the steps:
as §3

Broadly, the IC50 is the concentration needed to halve the response being measured.

Calls of active or inactive are those of the source. The calls are words filed in the database; no cut-off is given here.

In the assay with MGC-803, `O=c1[nH]cc(F)c(=O)[nH]1` [FLUOROURACIL] came in with an IC50 of 24.8 µM.
The same measure, in the same setting: the figure for `O=C1C=CC[C@H](COc2ccc3c(c2)OCO3)O1` is 12 µM.
As for `Cc1ccc(C(C)C)c(OC[C@H]2CC=CC(=O)O2)c1`, the result in assay [1], in assay [3], in assay [4], in assay [6], in assay [7] and in [8] was Active. Further, the result in assay [13], in assay [14], in assay [15] and in [16] was Active. In addition, the result in assay [2], in assay [5], in assay [11] and in assay [12] was inactive. Besides, the Activity entry in assay [9] and in assay [10] was “Dose-dependent effect” throughout.
